Consider 2 molecules from ChEMBL document CHEMBL1138525 (J Med Chem, 2009).

Active and inactive are the calls of the source. The calls are words filed in the database; no cut-off is given here.

The target of test [1] is P2Y purinoceptor 2 (Homo sapiens, UniProt P41231, R177A/R180A). Description: Antagonist activity at N-terminal HA epitope-tagged human P2Y2 receptor R177A_R180A double mutant expressed in human 1321N1 cells assessed as inhibition of UTP-induced calcium mobilization. The format is functional, cell-based. The gist of the method:
(§1)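 1321N1 cells expressing wild-type or mutant receptor were dye-loaded with Oregon Green BAPTA-1/AM in Krebs-HEPES pH 7.4. Antagonist was preincubated for 20 min at 28 °C in the dark. Cells were then stimulated with UTP at a concentration giving 80-90% of maximal response. Calcium fluorescence read at 520 nm (excitation 485 nm).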
On the technique in general: A change in cytosolic calcium serves as a functional read-out for many receptors and channels.

The target in test [2] is P2Y purinoceptor 2 (Homo sapiens, UniProt P41231, C278S). Description: Antagonist activity at N-terminal HA epitope-tagged human P2Y2 receptor C278S mutant expressed in human 1321N1 cells assessed as inhibition of UTP-induced calcium mobilization. It is filed as functional, cell-based. The essentials:
as §1

Test [3] concerns P2Y purinoceptor 2 (Homo sapiens), P41231 [R177A]. Description: Antagonist activity at N-terminal HA epitope-tagged human P2Y2 receptor R177A mutant expressed in human 1321N1 cells assessed as inhibition of UTP-induced calcium mobilization. The format is functional, cell-based. The following applies: concentration not given here.
The target in test [4] is P2Y purinoceptor 2 (Homo sapiens, UniProt P41231, Y198A). Description: Antagonist activity at N-terminal HA epitope-tagged human P2Y2 receptor Y198A mutant expressed in human 1321N1 cells assessed as inhibition of UTP-induced calcium mobilization. The format is functional, cell-based. The essentials: as §1
Test [5] concerns P2Y purinoceptor 2 (Homo sapiens), P41231 [UNDEFINED MUTATION]. Description: Ratio of IC50 for N-terminal HA epitope-tagged human P2Y2 receptor C278S mutant to IC50 for wild type 3 human P2Y2 receptor.
For test [6], the target named is P2Y purinoceptor 2 (Homo sapiens, UniProt P41231, Y114A). Description: Antagonist activity at N-terminal HA epitope-tagged human P2Y2 receptor Y114A mutant expressed in human 1321N1 cells assessed as inhibition of UTP-induced calcium mobilization. It is filed as functional, cell-based. The gist of the method:
as §1

The subject of test [7] is P2Y purinoceptor 2 (Homo sapiens), P41231 [R180A]. Description: Antagonist activity at N-terminal HA epitope-tagged human P2Y2 receptor R180A mutant expressed in human 1321N1 cells assessed as inhibition of UTP-induced calcium mobilization. The format is functional, cell-based. The following applies: concentration not given here.
The target of test [8] is T1, P2Y purinoceptor 2 (Homo sapiens, UniProt P41231). Description: Antagonist activity at N-terminal HA epitope-tagged wild type 3 human P2Y2 receptor expressed in human 1321N1 cells assessed as inhibition of UTP-induced calcium mobilization. The format is functional, cell-based. The essentials:
as §1

Test [9] deals with P2Y purinoceptor 2 (Homo sapiens, UniProt P41231, Y118A). Description: Antagonist activity at N-terminal HA epitope-tagged human P2Y2 receptor Y118A mutant expressed in human 1321N1 cells assessed as inhibition of UTP-induced calcium mobilization. It is filed as functional, cell-based. The essentials:
as §1

For test [10], the system named is P2Y purinoceptor 2 (Homo sapiens), P41231 [Y198A]. Description: Agonist activity at N-terminal HA epitope-tagged human P2Y2 receptor Y198A mutant expressed in human 1321N1 cells assessed as increase in intracellular calcium level relative to carbachol. It is filed as functional, cell-based. The essentials:
(§2)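 Retrovirally transduced stable 1321N1 astrocytoma lines (wild-type lines of differing expression, or mutants) in suspension, loaded with Oregon Green BAPTA-1/AM for 1 h at room temperature. Cells were plated at 150000 per well in Krebs-HEPES pH 7.4 and held 20 min at 28 °C in the dark. Agonist was then injected, with fluorescence read at ex 485/em 520 nm for 60 × 0.4 s.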

The subject of test [11] is P2Y purinoceptor 2 (Homo sapiens), P41231 [R180A]. Description: Agonist activity at N-terminal HA epitope-tagged human P2Y2 receptor R180A mutant expressed in human 1321N1 cells assessed as increase in intracellular calcium level relative to carbachol. It is filed as functional, cell-based. The gist of the method: as §2
Test [12] relates to P2Y purinoceptor 2 (Homo sapiens), P41231 [R177A]. Description: Agonist activity at N-terminal HA epitope-tagged human P2Y2 receptor R177A mutant expressed in human 1321N1 cells assessed as increase in intracellular calcium level relative to carbachol. The format is functional, cell-based. The essentials:
as §2

Test [13] addresses T1, P2Y purinoceptor 2. Description: Agonist activity at N-terminal HA epitope-tagged wild type 4 human P2Y2 receptor expressed in human 1321N1 cells assessed as increase in intracellular calcium level relative to carbachol. The format is functional, cell-based. The gist of the method:
as §2

Test [14] deals with P2Y purinoceptor 2 (Homo sapiens), P41231 [C278S]. Description: Agonist activity at N-terminal HA epitope-tagged human P2Y2 receptor C278S mutant expressed in human 1321N1 cells assessed as increase in intracellular calcium level relative to carbachol. It is filed as functional, cell-based. The essentials: as §2
Test [15] concerns P2Y purinoceptor 2 (Homo sapiens), P41231 [R177A,R180A]. Description: Agonist activity at N-terminal HA epitope-tagged human P2Y2 receptor R177A_R180A double mutant expressed in human 1321N1 cells assessed as increase in intracellular calcium level relative to carbachol. It is filed as functional, cell-based. The essentials:
as §2

Test [16] deals with P2Y purinoceptor 2 (Homo sapiens), P41231 [S296A]. Description: Agonist activity at N-terminal HA epitope-tagged human P2Y2 receptor S296A mutant expressed in human 1321N1 cells assessed as increase in intracellular calcium level relative to carbachol. The format is functional, cell-based. The gist of the method: as §2
In test [17] the test system is P2Y purinoceptor 2 (Homo sapiens), P41231 [R272A]. Description: Agonist activity at N-terminal HA epitope-tagged human P2Y2 receptor R272A mutant expressed in human 1321N1 cells assessed as increase in intracellular calcium level up to 300 uM relative to carbachol. The format is functional, cell-based. The gist of the method: as §2
In test [18] the target is T1, P2Y purinoceptor 2. Description: Agonist activity at N-terminal HA epitope-tagged wild type 3 human P2Y2 receptor expressed in human 1321N1 cells assessed as increase in intracellular calcium level relative to carbachol. The format is functional, cell-based. The gist of the method: as §2
Test [19] concerns P2Y purinoceptor 2 (Homo sapiens), P41231 [Y114A]. Description: Agonist activity at N-terminal HA epitope-tagged human P2Y2 receptor Y114A mutant expressed in human 1321N1 cells assessed as increase in intracellular calcium level relative to carbachol. It is filed as functional, cell-based. The gist of the method: as §2
The test system of test [20] is P2Y purinoceptor 2 (Homo sapiens), P41231 [Y118A]. Description: Agonist activity at N-terminal HA epitope-tagged human P2Y2 receptor Y118A mutant expressed in human 1321N1 cells assessed as increase in intracellular calcium level relative to carbachol. The format is functional, cell-based. The gist of the method:
as §2

Test [21] deals with P2Y purinoceptor 2 (Homo sapiens), P41231 [R194H]. Description: Agonist activity at N-terminal HA epitope-tagged human P2Y2 receptor R194H mutant expressed in human 1321N1 cells assessed as increase in intracellular calcium level relative to carbachol. It is filed as functional, cell-based. The essentials: as §2
Chain of P2Y purinoceptor 2 (Homo sapiens), P41231 [R194H] (P41231 whole entry R194H): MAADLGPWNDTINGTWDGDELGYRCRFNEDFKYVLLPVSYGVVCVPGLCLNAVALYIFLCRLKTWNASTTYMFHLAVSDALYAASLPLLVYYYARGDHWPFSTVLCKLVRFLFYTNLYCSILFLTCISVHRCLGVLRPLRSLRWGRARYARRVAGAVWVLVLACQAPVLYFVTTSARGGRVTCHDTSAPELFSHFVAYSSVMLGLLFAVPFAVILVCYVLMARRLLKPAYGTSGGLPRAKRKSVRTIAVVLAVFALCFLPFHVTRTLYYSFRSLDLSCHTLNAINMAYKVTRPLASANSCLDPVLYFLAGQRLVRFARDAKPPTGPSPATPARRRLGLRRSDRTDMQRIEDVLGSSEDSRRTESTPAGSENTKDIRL

T1 sequence (P41231 whole entry): as the sequence (P41231 whole entry R194H) above, with H194R counted along it
Chain of P2Y purinoceptor 2 (Homo sapiens), P41231 [R177A] (P41231 whole entry R177A): as the sequence (P41231 whole entry R194H) above, with R177A, H194R counted along it
Chain of P2Y purinoceptor 2 (Homo sapiens), P41231 [R180A] (P41231 whole entry R180A): as the sequence (P41231 whole entry R194H) above, with R180A, H194R counted along it
Chain of P2Y purinoceptor 2 (Homo sapiens), P41231 [Y118A] (P41231 whole entry Y118A): as the sequence (P41231 whole entry R194H) above, with Y118A, H194R counted along it
Chain of P2Y purinoceptor 2 (Homo sapiens, UniProt P41231, Y118A) (P41231 whole entry Y118A): as the sequence (P41231 whole entry R194H) above, with Y118A, H194R counted along it
Chain of P2Y purinoceptor 2 (Homo sapiens), P41231 [S296A] (P41231 whole entry S296A): as the sequence (P41231 whole entry R194H) above, with H194R, S296A counted along it
Chain of P2Y purinoceptor 2 (Homo sapiens, UniProt P41231, R177A/R180A) (P41231 whole entry R177A/R180A): as the sequence (P41231 whole entry R194H) above, with R177A, R180A, H194R counted along it
Chain of P2Y purinoceptor 2 (Homo sapiens), P41231 [R177A,R180A] (P41231 whole entry R177A/R180A): as the sequence (P41231 whole entry R194H) above, with R177A, R180A, H194R counted along it
Chain of P2Y purinoceptor 2 (Homo sapiens), P41231 [UNDEFINED MUTATION] (P41231 whole entry, looked up, stated change not applied): as the sequence (P41231 whole entry R194H) above, with H194R counted along it
Chain of P2Y purinoceptor 2 (Homo sapiens, UniProt P41231, Y114A) (P41231 whole entry Y114A): as the sequence (P41231 whole entry R194H) above, with Y114A, H194R counted along it
Chain of P2Y purinoceptor 2 (Homo sapiens), P41231 [Y114A] (P41231 whole entry Y114A): as the sequence (P41231 whole entry R194H) above, with Y114A, H194R counted along it
Chain of P2Y purinoceptor 2 (Homo sapiens, UniProt P41231, Y198A) (P41231 whole entry Y198A): as the sequence (P41231 whole entry R194H) above, with H194R, Y198A counted along it
Chain of P2Y purinoceptor 2 (Homo sapiens), P41231 [Y198A] (P41231 whole entry Y198A): as the sequence (P41231 whole entry R194H) above, with H194R, Y198A counted along it
Chain of P2Y purinoceptor 2 (Homo sapiens), P41231 [C278S] (P41231 whole entry C278S): as the sequence (P41231 whole entry R194H) above, with H194R, C278S counted along it
Chain of P2Y purinoceptor 2 (Homo sapiens, UniProt P41231, C278S) (P41231 whole entry C278S): as the sequence (P41231 whole entry R194H) above, with H194R, C278S counted along it
Chain of P2Y purinoceptor 2 (Homo sapiens), P41231 [R272A] (P41231 whole entry R272A): as the sequence (P41231 whole entry R194H) above, with H194R, R272A counted along it

The term IC50 denotes the point on the concentration scale where inhibition reaches its midpoint. By inhibition is commonly meant the drop in the measured response relative to a control, in per cent. Turning to `Nc1c(S(=O)(=O)O)cc(Nc2ccc(Nc3nc(Cl)nc(Nc4cccc(S(=O)(=O)O)c4)n3)c(S(=O)(=O)O)c2)c2c1C(=O)c1ccccc1C2=O` [RB 2], the concentration for half-maximal inhibition (IC50) at P2Y purinoceptor 2 [1] was 18600 nM; at P2Y purinoceptor 2 [2] it was 1050 nM; on P2Y purinoceptor 2 [4], 9300 nM; at P2Y purinoceptor 2 [6], more than 100000 nM; at P2Y purinoceptor 2 [8] it was 1620 nM; on P2Y purinoceptor 2 [9], 1570 nM. Moreover, the inhibition in test [3] and in test [7] was 55% in each case. Moreover, in [5], the Ratio IC50 was found to be 0.6.
With `O=c1ccn([C@@H]2O[C@H](COP(=O)(O)OP(=O)(O)OP(=O)(O)OP(=O)(O)OC[C@H]3O[C@@H](n4ccc(=O)[nH]c4=O)[C@H](O)[C@@H]3O)[C@@H](O)[C@H]2O)c(=O)[nH]1`, the Efficacy was 127% in [10]; 72% in [11]; 102% in test [12]; 98% at P2Y purinoceptor 2 [13]; 101% in test [15]; 5% in test [16]. The Efficacy at P2Y purinoceptor 2 [18] amounted to 60%; in test [19], 142%; in [20], 25%; in test [21] it was 85%. The Efficacy entry in [14] and in test [17] was “inactive” each time.
